According to ChEMBL document CHEMBL4052591, “Evaluation of Jatrophane Esters from Euphorbia spp. as Modulators of Candida albicans Multidrug Transporters” (2017):
≈ marks a conversion by molar mass, not a printed value.

How the values were obtained:
[1] = tested on: Saccharomyces cerevisiae; test: Potentiation of fluconazole-induced antifungal activity against Saccharomyces cerevisiae AD1-8u(-) assessed as ratio of MIC80 of compound in combinantion with fluconazole to MIC80 of compound alone by checkerboard method; format: functional
Method in brief: (§1)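 CLSI checkerboard in YEPD: 10^4 cells per well, grown 48 h at 30 °C, OD read. Fluconazole 0.15−800 μM was crossed with inhibitor 0.15−800 μM. Run on control AD1-8u− and on strains overexpressing CaCdr1p or CaMdr1p. FIC of each agent = MIC in combination / MIC alone; FICI = sum of both FICs.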

[2] = tested on: Saccharomyces cerevisiae; test: Antifungal activity against Saccharomyces cerevisiae AD over-expressing Candida albicans CDR1 transporter after 48 hrs; format: functional
Method in brief: (§2)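 S. cerevisiae AD1-8u− derivative overexpressing the transporter, grown in YEPD at 30 °C. Cells (10^4) incubated 48 h at 30 °C with a range of inhibitor concentrations […]; growth read as OD600. Growth without inhibitor taken as 100%; MIC80 is the concentration decreasing growth by 80%. Means ± SD of three independent experiments.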

[3] = tested on: Saccharomyces cerevisiae; test: Resistance index, ratio of MIC80 for Saccharomyces cerevisiae AD over-expressing Candida albicans CDR1 to MIC80 for Saccharomyces cerevisiae AD1-8u(-); format: functional
Method in brief: (§3)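 MIC80 of the transporter-overexpressing strain and the AD1-8u− control strain each measured after 48 h growth at 30 °C over 0.15−80 μM inhibitor, read by OD600. MIC80 is the concentration cutting growth by 80% versus the no-inhibitor control. Resistance index = overexpressing-strain MIC80 divided by control-strain MIC80.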

[4] = tested on: Candida albicans; test: Inhibition of Candida albicans MDR1 expressed in Saccharomyces cerevisiae AD assessed as potentiation of fluconazole-induced antifungal activity against Saccharomyces cerevisiae AD by checkerboard method; method in brief: as §1
[5] = tested on: Saccharomyces cerevisiae; test: Antifungal activity against Saccharomyces cerevisiae AD1-8u(-) after 48 hrs; format: functional
Method in brief: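 Growth inhibition of transporter-deleted control S. cerevisiae AD1-8u− over […]; 10^4 cells grown in YEPD for 48 h at 30 °C. OD600 was read and growth without inhibitor was set as 100%. MIC80 is the concentration cutting growth by 80%. Means ± SD from three independent experiments.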

[6] = tested on: Saccharomyces cerevisiae; test: Antifungal activity against Saccharomyces cerevisiae AD over-expressing Candida albicans MDR1 transporter after 48 hrs; format: functional; method in brief: as §2
[7] = tested on: Candida albicans; test: Inhibition of Candida albicans MDR1 expressed in Saccharomyces cerevisiae AD assessed as ratio of MIC80 of fluconazole in combinantion with compound to MIC80 of fluconazole alone for Saccharomyces cerevisiae AD by checkerboard method; method in brief: as §1
[8] = tested on: Saccharomyces cerevisiae; test: Potentiation of fluconazole-induced antifungal activity against Saccharomyces cerevisiae AD1-8u(-) assessed as as ratio of MIC80 of fluconazole in combinantion with compound to MIC80 of fluconazole alone by checkerboard method; format: functional; method in brief: as §1
[9] = tested on: Candida albicans; test: Inhibition of Candida albicans CDR1 expressed in Saccharomyces cerevisiae AD assessed as ratio of MIC80 of fluconazole in combinantion with compound to MIC80 of fluconazole alone for Saccharomyces cerevisiae AD by checkerboard method; method in brief: as §1
[10] = tested on: Candida albicans; test: Inhibition of Candida albicans CDR1 expressed in Saccharomyces cerevisiae AD assessed as ratio of MIC80 of compound in combinantion with fluconazole to MIC80 of compound alone for Saccharomyces cerevisiae AD by checkerboard method; method in brief: as §1
[11] = tested on: Saccharomyces cerevisiae; test: Potentiation of fluconazole-induced antifungal activity against Saccharomyces cerevisiae AD1-8u(-) by checkerboard method; format: functional; method in brief: as §1
[12] = tested on: Candida albicans; test: Inhibition of Candida albicans MDR1 expressed in Saccharomyces cerevisiae AD assessed as ratio of MIC80 of compound in combinantion with fluconazole to MIC80 of compound alone for Saccharomyces cerevisiae AD by checkerboard method; method in brief: as §1
[13] = tested on: Candida albicans; test: Inhibition of Candida albicans CDR1 expressed in Saccharomyces cerevisiae AD assessed as potentiation of fluconazole-induced antifungal activity against Saccharomyces cerevisiae AD by checkerboard method; method in brief: as §1
[14] = tested on: Saccharomyces cerevisiae; test: Resistance index, ratio of MIC80 for Saccharomyces cerevisiae AD over-expressing Candida albicans MDR1 to MIC80 for Saccharomyces cerevisiae AD1-8u(-); format: functional; method in brief: as §3
[15] = tested on: Candida albicans; test: Inhibition of Candida albicans MDR1 transporter expressed in Saccharomyces cerevisiae AD cells assessed as nile red dye accumulation at 70 uM after 30 mins by flow cytometric analysis relative to control; format: cell-based; set-up: Activity: scale not given: the % may be the effect or the level left
Method in brief: (§4)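 S. cerevisiae AD strains overexpressing CaCdr1p (AD-CDR1) or CaMdr1p (AD-MDR1) were grown at 30 °C from OD600 0.1 to 0.25. They were resuspended as a 5% suspension in YEPD:water 1:2. Nile Red (7 μM final) was given ± inhibitor (70 μM) for 30 min at 30 °C. Accumulation was read by flow cytometry on 10 000 cells. Means ± SD, three independent experiments.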

[16] = tested on: Candida albicans; test: Inhibition of Candida albicans CDR1 transporter expressed in Saccharomyces cerevisiae AD cells assessed as nile red accumulation at 70 uM after 30 mins by flow cytometric analysis relative to control; format: cell-based; set-up: Activity: scale not given: the % may be the effect or the level left; method in brief: as §4

Compound: C=C1[C@@H](OC(C)=O)[C@H]2[C@@H](OC(=O)c3ccccc3)[C@@H](C)C[C@]2(O)[C@H](O)[C@H](C)/C=C/C(C)(C)C(=O)[C@H](OC(=O)C(C)C)[C@H]1OC(C)=O
- Ratio [1]: 1
- MIC80 [2]: 710 µM (≈ 456 µg/mL)
- Ratio [3]: 0.9
- fractional inhibitory concentration index (FICI) [4]: 2
- MIC80 [5]: 792 µM (≈ 509 µg/mL)
- MIC80 [6]: 679 µM (≈ 436 µg/mL)
- Ratio [7]: 1
- Ratio [8]: 1
- Ratio [9]: 1
- Ratio [10]: 1
- fractional inhibitory concentration index (FICI) [11]: 2
- Ratio [12]: 1
- fractional inhibitory concentration index (FICI) [13]: 2
- Ratio [14]: 0.85
- Activity [15]: 74%

Compound: C=C1[C@@H](OC(C)=O)[C@H]2[C@@H](OC(=O)COC(=O)c3ccccc3)[C@](C)(OC(C)=O)C[C@]2(O)C(=O)[C@@H](C)/C=C/C(C)(C)[C@H](OC(C)=O)[C@H](OC(C)=O)[C@H]1OC(=O)C(C)C
- Ratio [1]: 1
- MIC80 [2]: 416 µM (≈ 333 µg/mL)
- Ratio [3]: 1.2
- Activity [16]: 92%
- fractional inhibitory concentration index (FICI) [4]: 2
- MIC80 [5]: 324 µM (≈ 259 µg/mL)
- MIC80 [6]: 411 µM (≈ 329 µg/mL)
- Ratio [7]: 1
- Ratio [8]: 1
- Ratio [9]: 0.2
- Ratio [10]: 1
- fractional inhibitory concentration index (FICI) [11]: 2
- Ratio [12]: 1
- fractional inhibitory concentration index (FICI) [13]: 1.2
- Ratio [14]: 1.2

Compound: C=C1[C@@H](OC(=O)C(C)CC)[C@H]2[C@@H](O)[C@](C)(OC(C)=O)C[C@]2(O)C(=O)[C@@H](C)/C=C/C(C)(C)[C@H](OC(C)=O)[C@H](OC(C)=O)[C@H]1OC(=O)c1ccccc1 (some centres not stated)
- Ratio [1]: 1
- MIC80 [2]: 681 µM (≈ 487 µg/mL)
- Ratio [3]: 0.9
- Activity [16]: 64%
- fractional inhibitory concentration index (FICI) [4]: 2
- MIC80 [5]: 719 µM (≈ 514 µg/mL)
- MIC80 [6]: 629 µM (≈ 450 µg/mL)
- Ratio [7]: 1
- Ratio [8]: 1
- Ratio [9]: 1
- Ratio [10]: 0.5
- fractional inhibitory concentration index (FICI) [11]: 2
- Ratio [12]: 1
- fractional inhibitory concentration index (FICI) [13]: 1.5
- Ratio [14]: 0.87
- Activity [15]: 65%

Compound: CC(=O)O[C@H]1[C@@H](OC(C)=O)C(C)(C)/C=C/[C@@](C)(O)C(=O)[C@@]2(O)C[C@@](C)(OC(C)=O)[C@H](OC(C)=O)[C@@H]2[C@H]2OC(=O)CC[C@@]2(OC(C)=O)[C@@H]1OC(=O)C(C)C
- Ratio [1]: 1
- MIC80 [2]: 711 µM (≈ 537 µg/mL)
- Ratio [3]: 1.04
- Activity [16]: 85%
- fractional inhibitory concentration index (FICI) [4]: 1
- MIC80 [5]: 682 µM (≈ 515 µg/mL)
- MIC80 [6]: 691 µM (≈ 522 µg/mL)
- Ratio [7]: 0.5
- Ratio [8]: 1
- Ratio [9]: 1
- Ratio [10]: 1
- fractional inhibitory concentration index (FICI) [11]: 2
- Ratio [12]: 0.5
- fractional inhibitory concentration index (FICI) [13]: 2
- Ratio [14]: 1.01
- Activity [15]: 79%
